This is a sample that favours compounds with a hit; in the whole collection about 1.6% have one here.
proCasp3 act: activators of human procaspase-3. P42574. recombinant procaspase-3 D3A, Ac-DEVD-pNA absorbance 405 nm. activation, % at 8.5 µM. 330,000 tested, 0.11% active. AID 463141;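 active = activation above the mean of all tested compounds plus 3 SD, cut at about 21% in these data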;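 also: 0% = DMSO alone and 100% = DMSO wells spiked with extra 5 µM PC-3 D3A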
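System: Procaspase-3 D3A mutant. Medium: Zinc-free 300 mM NaCl, 50 mM HEPES, 0.01% Triton X-100. Schedule: 1 h preincubation plus 2 h reaction at 25 °C. Measured by: 405 nm absorbance of p-nitroaniline, reads at 0 and 120 min. Read-out: percent activation relative to control range.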
PLCg1 inh: PLC-gamma1 (human) inhibition, primary screen | AID 720700 | P19174 | purified PLC-gamma1, fluorogenic substrate, fluorescence | inhibition, % at 12.2 µM | 370,000 tested, 0.84% active; in the data active = inhibition above about 9.5%
sPLA2-III inh: Inhibits HGIII-sPLA2 liposome hydrolysis, primary screen; Q9NZ20; QFRET BODIPY PC-A2 liposome hydrolysis, fluorescence; inhibition, % at 12.2 µM; 370,000 tested, 0.56% active;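 active = inhibition above mean plus 3 SD of compounds lying within the high and low control bounds, cut at about 19% in these data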;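 also: 0% = median of test compound wells and 100% = no enzyme DMSO wells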
Target sequence (Q9NZ20 whole entry, looked up): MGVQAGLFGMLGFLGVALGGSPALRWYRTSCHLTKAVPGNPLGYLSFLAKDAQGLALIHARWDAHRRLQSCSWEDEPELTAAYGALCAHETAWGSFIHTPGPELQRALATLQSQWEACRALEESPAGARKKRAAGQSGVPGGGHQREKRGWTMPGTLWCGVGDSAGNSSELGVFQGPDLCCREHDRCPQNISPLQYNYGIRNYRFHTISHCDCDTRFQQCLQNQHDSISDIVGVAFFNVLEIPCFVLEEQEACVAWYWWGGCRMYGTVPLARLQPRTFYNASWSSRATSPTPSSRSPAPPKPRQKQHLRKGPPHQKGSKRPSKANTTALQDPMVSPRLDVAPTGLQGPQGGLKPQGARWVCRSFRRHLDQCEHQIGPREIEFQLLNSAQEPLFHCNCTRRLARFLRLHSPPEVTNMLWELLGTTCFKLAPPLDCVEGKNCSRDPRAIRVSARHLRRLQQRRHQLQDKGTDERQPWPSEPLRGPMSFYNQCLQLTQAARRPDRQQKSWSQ
PLCb3 inh: inhibitors of human phospholipase C beta3; Q01970; Purified PLC-beta3, fluorogenic substrate, fluorescence; inhibition, % at 12.2 µM; 370,000 tested, 0.18% active; in the data active = inhibition above about 11%;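 also: 0% = median of compound wells on plate and 100% = full blocker control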
procasp7 counter: counter-screen for procaspase-3 activators: activators of human procaspase-7. recombinant procaspase-7, Ac-DEVD-pNA absorbance 405 nm; D23A/D198A/D206A triple mutant, cannot self-cleave; scale: DMSO 0, 5 µM enzyme 100. activation, % at 8.5 µM. 330,000 tested, 0.093% active. AID 463210;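 active = percent activation above the screen-wide mean plus 3 SD, cut at about 25% in these data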
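signal = Epi-absorbance of released pNA at 405 nm, two timepoints | assay system = Uncleavable procaspase-7 mutant enzyme | reagent = Ac-DEVD-pNA substrate, 400 µM as added | times = 1 h enzyme–compound preincubation and 2 h substrate reaction, both 25 °C | benchmarks = low DMSO alone, high DMSO plus 5 µM PC-7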
Active calls of the source: *; ! = not active in a repeat.

How did COc1cc(OC)cc(C(=O)Nc2ccc(S(=O)(=O)Nc3ncccn3)cc2)c1 do in these assays?
proCasp3 act: 9.0; PLCg1 inh: 8.7; sPLA2-III inh: 3.6; PLCb3 inh: -5.0; procasp7 counter: 6.4

How did O=[N+]([O-])c1cc([N+](=O)[O-])c(Oc2cccc3ccccc23)cc1NN1CCCCC1 do in these assays?
PLCg1 inh: 6.4; sPLA2-III inh: 9.1; PLCb3 inh: 2.1

Results for CCOC(=O)c1sc(=S)[nH]c1C ?
PLCg1 inh: 1.4; sPLA2-III inh: 23.5*; PLCb3 inh: -5.7

How did CC1=C(C(=O)OCCC#N)C(c2cc3c(cc2Br)OCO3)NC(=O)N1 (stereo unspecified) do in these assays?
proCasp3 act: 3.0; PLCg1 inh: 0.5; sPLA2-III inh: -0.9; PLCb3 inh: -3.1; procasp7 counter: -5.2

How did CC1(C(=O)NCCc2c[nH]c3ccccc23)CCN1Cc1ccccc1OC(F)F (stereo unspecified) do in these assays?
PLCg1 inh: 1.3; sPLA2-III inh: -90.6; PLCb3 inh: -3.4

What do the screens show for `Cc1[nH]n(-c2ccccc2)c(=O)c1N=Nc1c(O)cc(S(=O)(=O)N(C)C)c2ccccc12`?
proCasp3 act: -3.4; PLCg1 inh: -6.2; sPLA2-III inh: 31.4*; PLCb3 inh: -7.1; procasp7 counter: -6.5

How did CC(C)(C)c1ccc(S(=O)(=O)N(CCCN2CCOCC2)Cc2cccs2)cc1 do in these assays?
proCasp3 act: -3.4; PLCg1 inh: 10.4*!; sPLA2-III inh: -7.3; PLCb3 inh: 4.5; procasp7 counter: -1.8

How did CC(OC(=O)c1ccco1)C(=O)Nc1ccc(C(F)(F)F)cc1 (stereo unspecified) do in these assays?
proCasp3 act: 7.4; PLCg1 inh: 12.1*; sPLA2-III inh: -4.5; PLCb3 inh: -2.4; procasp7 counter: -7.5

Results for COC(=O)[C@]12C[C@H](CC(=O)NCc3ccccc3)C(=O)N(CCc3ccc(OC)c(OC)c3)C1=C[C@H](C1CCCC1)O[C@@H]2C ?
PLCg1 inh: 2.9; sPLA2-III inh: -13.7; PLCb3 inh: 4.0

What do the screens show for `Cc1ccc(C(=O)Nc2ccc(Oc3ccc(C(=O)O)c(C(=O)O)c3)cc2)cc1C`?
proCasp3 act: 0.6; PLCg1 inh: 10.9*; sPLA2-III inh: 3.0; PLCb3 inh: 3.9; procasp7 counter: -1.2

What do the screens show for `CCNC(=S)NNC(=O)CSc1nnc(-c2ccccc2)n1-c1ccc(Cl)cc1`?
PLCg1 inh: 0.3; sPLA2-III inh: 14.2; PLCb3 inh: 1.8

How did Nc1cc(OC(=O)c2cccs2)nn1S(=O)(=O)c1ccccc1 do in these assays?
proCasp3 act: -21.4; PLCg1 inh: 0.2; sPLA2-III inh: -7.9; PLCb3 inh: -0.5; procasp7 counter: -25.7

How did COC1=CC(=O)c2c(ccc3ncnc(N)c23)C1=O do in these assays?
PLCg1 inh: 12.9*; sPLA2-III inh: -12.3; PLCb3 inh: -4.2

How did O=C(Cn1cc2c(n1)CCCCC2)NCc1ccccc1 do in these assays?
proCasp3 act: 0.9; PLCg1 inh: 0.2; sPLA2-III inh: -2.8; PLCb3 inh: -0.4; procasp7 counter: -0.5

Results for CC(C)c1ccccc1OCC(=O)N(C)CC(=O)Nc1ccc(F)cc1 ?
proCasp3 act: -5.4; PLCg1 inh: 1.7; sPLA2-III inh: -9.7; PLCb3 inh: -4.4; procasp7 counter: 2.0

How did O=C(OCn1nnc2ccccc2c1=O)c1cccnc1Cl do in these assays?
proCasp3 act: -2.5; PLCg1 inh: 11.9*; sPLA2-III inh: 6.9; PLCb3 inh: 7.9; procasp7 counter: -5.7

What do the screens show for `CC(C)CC(=O)N1CCN(c2ccc([N+](=O)[O-])c(NCc3ccccc3)c2)CC1`?
proCasp3 act: 0.3; PLCg1 inh: 12.9*; sPLA2-III inh: -22.2; PLCb3 inh: 8.3; procasp7 counter: -3.8

Results for O=C(CN1C(=O)/C(=C\c2ccco2)SC1=S)Nc1ccc(O)cc1C(=O)O ?
proCasp3 act: -13.0; PLCg1 inh: 32.9*; sPLA2-III inh: -24.1; PLCb3 inh: -26.0; procasp7 counter: -14.8

How did C/C(=N\NC(=S)NCCc1ccccc1)c1ccc(Cl)cc1Cl do in these assays?
proCasp3 act: -1.3; PLCg1 inh: -0.9; sPLA2-III inh: 6.3; PLCb3 inh: -6.7; procasp7 counter: 5.8

Results for CN(C(=O)COC(=O)c1nc(-c2ccccc2)n(-c2ccccc2)n1)C1CCS(=O)(=O)C1 (stereo unspecified) ?
proCasp3 act: 3.1; PLCg1 inh: 3.2; sPLA2-III inh: 1.3; PLCb3 inh: 2.5; procasp7 counter: 4.7

Results for Cn1nc([N+](=O)[O-])nc1S(C)(=O)=O ?
PLCg1 inh: 47.3*; sPLA2-III inh: 3.8; PLCb3 inh: 3.2

Results for O=C(c1cccs1)N1C[C@H](O)[C@@H](n2cc(C3CC3)nn2)C[C@@H]1c1ccccc1 ?
PLCg1 inh: 11.1*; sPLA2-III inh: -0.2; PLCb3 inh: 4.4

How did Cn1c(SCc2c(Cl)cccc2Cl)nnc1-c1cccs1 do in these assays?
proCasp3 act: 1.6; PLCg1 inh: 11.2*; sPLA2-III inh: 0.5; PLCb3 inh: -4.5; procasp7 counter: 15.0

How did COc1ccc(-c2coc3c(C(=O)Nc4cccc(NS(C)(=O)=O)c4)cccc23)c(C)c1 do in these assays?
PLCg1 inh: 0.9; sPLA2-III inh: -29.2; PLCb3 inh: -1.8

How did CCC(=O)N1CCc2cc(S(=O)(=O)N3CCN(c4cc(C)ccc4C)CC3)ccc21 do in these assays?
proCasp3 act: 9.3; procasp7 counter: -1.2

What do the screens show for `O=[N+]([O-])c1cc(/C=N/Nc2nc3ccccc3[nH]2)c(O)cc1O`?
proCasp3 act: -6.1; PLCg1 inh: 47.8*; sPLA2-III inh: -0.2; PLCb3 inh: 3.8; procasp7 counter: 4.6

What do the screens show for `CC(=O)NC(C)(c1ccccc1)c1nc(-c2cccc3cccnc23)cs1` (stereo unspecified)?
PLCg1 inh: -14.4; sPLA2-III inh: -8.0; PLCb3 inh: -14.4

Results for O=C(CNC(=O)N1CC(=O)Nc2ccccc21)NCc1ccc(Cl)cc1 ?
proCasp3 act: 4.8; PLCg1 inh: 0.6; sPLA2-III inh: 6.6; PLCb3 inh: -11.5; procasp7 counter: 8.8

What do the screens show for `Cn1c(-c2ccc(Cl)cc2)cnc1N`?
proCasp3 act: 5.0; PLCg1 inh: -4.3; sPLA2-III inh: 12.0; PLCb3 inh: 0.5; procasp7 counter: 2.4

How did O=C(c1cccc(OC2CCN(Cc3ccc(F)cc3Cl)CC2)c1)N1CCCC1 do in these assays?
proCasp3 act: -0.2; PLCg1 inh: 3.3; sPLA2-III inh: -5.2; PLCb3 inh: -3.9; procasp7 counter: -1.8

How did O=C(CCN1C(=O)/C(=C/c2ccco2)SC1=S)Nc1ccc(C(=O)O)c(O)c1 do in these assays?
proCasp3 act: -10.6; PLCg1 inh: 29.2*; sPLA2-III inh: -23.1; PLCb3 inh: -16.7; procasp7 counter: -13.9

How did CN(C)c1ccc(N=Nc2nc3ccccc3n2C)cc1 do in these assays?
proCasp3 act: -9.2; PLCg1 inh: 7.0; sPLA2-III inh: 32.4*; PLCb3 inh: 5.5; procasp7 counter: -6.7

Results for O=C(NCc1ccccc1)[C@@H]1CCCN1C(=O)[C@H]1CCCN1C(=O)c1cccs1 ?
PLCg1 inh: -1.9; sPLA2-III inh: 2.0; PLCb3 inh: 10.7*

Screening results: PubChem BioAssay, The Scripps Research Institute Molecular Screening Center
